Data from article PMC3793015 (Journal of agricultural and food chemistry, 2013).

How the values were obtained:
[1] = Stability of α-MG during incubation in cell-free culture media; assay type: physicochemical; details: for calculated rate of α-MG loss per hour: DMSO, 24 h incubation; for recovery of α-MG after 24 h incubation: Tween 40 micelles
Summary of the method: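 Compound was incubated cell-free for 24 h at 37 °C in RPMI, MEM, DMEM or McCoy's 5A, sampled at 0, 4, 8 and 24 h, extracted and analysed by RP-HPLC. Vehicles tested were: DMSO into medium without FBS or with 10% FBS (final DMSO <0.03%); Tween 40 micelles (final <0.02%) in DMEM or McCoy's; compound preincubated 48 h in 100% FBS, diluted 1:10 in RPMI 1640. Mean ± SD, n = 3 dishes.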

HepG2 = assay: Cytotoxicity of α-MG; assay type: cell-based, human; details: read-out: IC50 (cytotoxicity); HepG2, 24 h, 10% FBS delivery
Summary of the method: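 Cytotoxicity was judged by phase-contrast morphology and MTT reduction to formazan after exposure to increasing compound concentrations. Exposure was 24 h for RAW 264.7, MDM, HepG2 and HT-29, 8 h for PMA-differentiated THP-1, and 4 h for differentiated Caco-2. Delivery was DMSO into 10% FBS medium for RAW 264.7, THP-1 and HepG2; FBS-complexed compound at 10% FBS in RPMI 1640 for MDM; Tween 40 micelles for Caco-2 and HT-29.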

[2] = system: IL-8 secretion by enterocyte-like Caco-2 cells; assay: IL-8 secretion into basolateral medium; assay type: cell-based, human
Summary of the method: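 Caco-2 monolayers were differentiated 21–25 days post-confluence on Transwell inserts. Compound in Tween 40 micelles went into the apical compartment, and IL-1β was added basolaterally. IL-8 in basolateral medium was measured by ELISA, with and without IL-1β.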

[3] = system: IL-8 secretion by colonic HT-29 cells; assay: IL-8 secretion; assay type: cell-based, human
Summary of the method: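 HT-29 monolayers, 2 days post-confluence, were pretreated with compound delivered in Tween 40 micelles. Activation used LPS from E. coli O111:B4. IL-8 secreted into the medium was quantified by ELISA, in both activated and nonactivated cultures.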

Caco-2 cells = assay: Cellular uptake, metabolism and transport of α-MG on Transwell inserts; assay type: in vitro ADME, human
Summary of the method: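 Caco-2 cells were differentiated 21–25 days post-confluence on Transwell inserts. Compound (12 μM) in Tween 40 micelles was added apically for 24 h. Activated cultures had 5 ng/mL IL-1β for 4 h, then a PBS wash. Apical medium, basolateral medium and cell monolayer were collected separately and analysed by RP-HPLC for free and conjugated xanthones. Amounts are % of initial compound; mean ± SD, n ≥ 5.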

HT-29 cells = assay: Cellular uptake and metabolism of α-MG; assay type: in vitro ADME, human
Summary of the method: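 HT-29 monolayers, 2 days post-confluence, given 8.5 μM compound in Tween 40 micelles in medium for 24 h. Activated cultures had 800 ng/mL LPS for 4 h, then a PBS wash, before compound. Spent medium and cells were collected separately, extracted and analysed by RP-HPLC, including glucuronide/sulfate conjugates. Xanthones were identified by retention time and UV spectrum and quantified against five-point mangostin standard curves. Results are given as % of initial compound; mean ± SD, n ≥ 5.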

[4] = 24 h after addition of α-MG, control cultures, nd: not detected
[5] = Caco-2 Transwell, 12 μM apical, 24 h

COc1c(O)cc2oc3cc(O)c(CC=C(C)C)c(O)c3c(=O)c2c1CC=C(C)C [α-MG, α-mangostin]
calculated rate of α-MG loss per hour ([1]; DMEM lacking FBS, cell free): 3.2%
recovery of α-MG after 24 h incubation ([1]; DMEM without FBS, cell free): 110 ± 3
stability of α-MG during 24 h incubation ([1]; DMSO stock added to media (RPMI 1640, MEM, DMEM) with 10% (v/v) FBS, cell free): 101 ± 6%
calculated rate of α-MG loss per hour ([1]; MEM lacking FBS, cell free): 4.0%
calculated rate of α-MG loss per hour ([1]; McCoy's 5A lacking FBS, cell free): 2.3%
recovery of α-MG after 24 h incubation ([1]; McCoy's medium without FBS, cell free): 108 ± 4
calculated rate of α-MG loss per hour ([1]; RPMI lacking FBS, cell free): 2.7%
stability of α-MG after 24 h ([1]; added to 100% FBS diluted 1:10 (v:v) into RPMI 1640, cell free): 95 ± 8%
IC50 (HepG2): 25 µM
inhibition of IL-8 chemokine secretion ([2]; activated Caco-2, 15 μM pretreatment 4 h, IL-1β 5 ng/mL 16 h): 30–40%
effect on secretion of IL-8 ([2]; nonactivated Caco-2 cultures): not altered
inhibition of IL-8 chemokine secretion ([3]; activated HT-29, 10 μM pretreatment 1 h, LPS 100 ng/mL 16 h): 30–40%
effect on basal secretion of IL-8 ([3]; nonactivated HT-29 cultures): more than doubled
xanthone in media, Caco-2 (Caco-2 cells; 0 h, amount of α-MG at start): 20741 ± 261 pmol/dish
intracellular profile table, α-MG at 0 h, Caco-2 (Caco-2 cells; 0 h, control cultures): 20741 ± 261 pmol/dish
intracellular xanthone, Caco-2 (Caco-2 cells; [4]): 3000 ± 551 pmol/dish
ratio of free to conjugated xanthones in apical medium, activated vs control (Caco-2 cells; Caco-2, 5 ng/mL IL-1β, 24 h, p < 0.05): increased
recovery of xanthones, of α-MG added (Caco-2 cells; Caco-2, 24 h): approximately 65%
amount of xanthones and ratio of conjugated to free xanthones transported into basolateral compartment (Caco-2 cells; Caco-2, treatment with IL-1β vs control, p < 0.05): increased
conjugated xanthones in basolateral medium (Caco-2 cells; [5]): 1.7 ± 0.3%
conjugated xanthones in cells (Caco-2 cells; [5]): 10 ± 3%
conjugates in apical medium (Caco-2 cells; [5]): 11 ± 2%
free xanthones in apical medium (Caco-2 cells; [5]): 35 ± 1%
free xanthones in basolateral medium (Caco-2 cells; [5]): 0.8 ± 0.1%
free xanthones in cells (Caco-2 cells; [5]): 6 ± 0.6%
xanthones in apical medium (total), of initial α-mangostin (Caco-2 cells; [5]): 47 ± 3%
xanthones in basolateral medium (total), of initial α-mangostin (Caco-2 cells; [5]): 3 ± 0.3%
xanthones in cells (total), of initial α-mangostin (Caco-2 cells; [5]): 16 ± 3%
intracellular ratio of free to conjugated xanthones, activated vs control (Caco-2 cells; Caco-2 cells, 5 ng/mL IL-1β 4 h before α-MG, 24 h, p < 0.05): increased
xanthone in media, HT-29 (HT-29 cells; 0 h, amount of α-MG at start): 16517 ± 373
intracellular profile table, α-MG at 0 h, HT-29 (HT-29 cells; 0 h, control cultures): 16517 ± 373
intracellular xanthone, HT-29 (HT-29 cells; [4]): 807 ± 178
ratio of free to conjugated xanthones in medium, activated vs control (HT-29 cells; HT-29, 800 ng/mL LPS 4 h before α-MG, 24 h, p < 0.05): increased
free xanthones in medium, of initial α-MG (HT-29 cells; HT-29, 8.5 μM, 24 h, control): 7 ± 2%
nonconjugated xanthones in cells (HT-29 cells; HT-29, 8.5 μM, 24 h, control): only traces
phase II conjugates in cells, of α-MG added (HT-29 cells; HT-29, 8.5 μM, 24 h, control): 5 ± 1%
phase II conjugates in medium, of α-MG added (HT-29 cells; HT-29, 8.5 μM, 24 h, control): 42 ± 3%
recovery of α-MG (HT-29 cells; HT-29, 24 h incubation): 54 ± 4%
